Reference: ChEMBL document CHEMBL1667862, “Chisopanins A-K, 11 new protolimonoids from Chisocheton paniculatus and their anti-inflammatory activities” (Bioorg Med Chem, 2011)
pIC50: −log10 of the molar value.

How the values were obtained:
[1] = test system: RAW264.7; assay: Antiinflammatory activity in mouse RAW264.7 cells assessed as inhibition of LPS-induced nitric oxide production treated 2 hrs before LPS challenge measured after 18 hrs by griess reaction; type: functional, cell-based
Outline: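 RAW 264.7 cells seeded at 1 × 10^5 per well in 24-well plates in RPMI 1640 with 10% heat-inactivated FBS, grown 24 h. Pretreated 2 h with compounds (40, 20, 10, 5, 2.5 µM; DMSO ≤0.1% final), then stimulated with LPS 2 µg/mL for 18 h. Nitrite measured. Mean ± SD.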

[2] = test system: RAW264.7; assay: Antiinflammatory activity in mouse RAW264.7 cells assessed as inhibition of LPS-induced TNFalpha production treated 2 hrs before LPS challenge measured after 24 hrs by ELISA; type: functional, cell-based; settings: in the assay text read “measured after 18 hrs” for “measured after 24 hrs”
Outline: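 RAW 264.7 cells (RPMI 1640, 10% heat-inactivated FBS, 37 °C, 5% CO2) seeded in 24-well plates, grown 24 h, then exposed to compounds (100, 50, 25, 12.5, 6.25 µM) and LPS as for the nitrite assay. TNF-α in medium measured by mouse ELISA kit. Data as mean ± SD.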

Compound | pIC50 [1] | pIC50 [2]
CC(=O)O[C@@H]1CC[C@]2(C)[C@H]3CC[C@]4(C)C(=CC[C@H]4C4=CC(C(O)C(C)(C)O)OC4=O)[C@]3(C)[C@H](O)C[C@H]2C1(C)C (stereo partly specified) [CHISOPANIN K] | 4.48 | 4.32
CO[C@@H]1O[C@@H]([C@H](O)C(C)(C)OC)C[C@H]1[C@H]1CC=C2[C@]3(C)[C@H](O)C[C@H]4C(C)(C)[C@H](OC(C)=O)CC[C@]4(C)[C@H]3CC[C@]21C [CHISOPANIN E] | 5.21 | < 4.00
CCO[C@@H]1O[C@@H]([C@H](O)C(C)(C)O)C[C@H]1[C@H]1CC=C2[C@]3(C)[C@H](O)C[C@H]4C(C)(C)[C@H](OC(C)=O)CC[C@]4(C)[C@H]3CC[C@]21C [CHISOPANIN G] | 5.27 | < 4.00
C=C(C)[C@@H](O)[C@H]1C[C@@H]([C@H]2CC=C3[C@]4(C)[C@H](O)C[C@H]5C(C)(C)[C@H](OC(C)=O)CC[C@]5(C)[C@H]4CC[C@]32C)[C@H](OC)O1 [CHISOPANIN C] | 4.40 | < 4.00
CC(=O)O[C@@H]1CC[C@]2(C)[C@H]3CC[C@]4(C)C(=CC[C@@H]4[C@H]4COC(C)(C)[C@@H](O)[C@H](O)C4)[C@]3(C)[C@H](OC(C)=O)C[C@H]2C1(C)C [CHISIAMOL C] | 5.06 | < 4.00
CO[C@H]1O[C@@H]([C@H](O)C(C)(C)O)C[C@H]1[C@H]1CC=C2[C@]3(C)[C@H](O)C[C@H]4C(C)(C)[C@H](OC(C)=O)CC[C@]4(C)[C@H]3CC[C@]21C [CHISIAMOL E] | 5.05 | < 4.00
O=c1c(-c2ccc(O)cc2)coc2cc(O)cc(O)c12 [GENISTEIN] | – | 4.72
CO[C@H]1O[C@@H]([C@H](O)C(C)(C)OC)C[C@H]1[C@H]1CC=C2[C@]3(C)[C@H](O)C[C@H]4C(C)(C)[C@H](OC(C)=O)CC[C@]4(C)[C@H]3CC[C@]21C [CHISOPANIN F] | 5.16 | < 4.00
CC(=O)O[C@@H]1CC[C@]2(C)[C@H]3CC[C@]4(C)C(=CC[C@@H]4[C@H]4COC(C)(C)[C@@H](O)[C@H](O)C4)[C@]3(C)[C@H](O)C[C@H]2C1(C)C [CHISIAMOL B] | 4.78 | < 4.00
CCO[C@H]1O[C@@H]([C@H](O)C(C)(C)O)C[C@H]1[C@H]1CC=C2[C@]3(C)[C@H](O)C[C@H]4C(C)(C)[C@H](OC(C)=O)CC[C@]4(C)[C@H]3CC[C@]21C [CHISOPANIN H] | < 4.30 | < 4.00
CC(=O)O[C@@H]1CC[C@]2(C)[C@H]3CC[C@]4(C)C(=CC[C@@H]4[C@H]4CO[C@](O)(C(C)(C)O)[C@H](O)C4)[C@]3(C)[C@H](OC(C)=O)C[C@H]2C1(C)C [CHISOPANIN A] | 5.27 | 4.57
CO[C@@H]1O[C@@H]([C@H](O)C(C)(C)O)C[C@H]1[C@H]1CC=C2[C@]3(C)[C@H](O)C[C@H]4C(C)(C)[C@H](OC(C)=O)CC[C@]4(C)[C@H]3CC[C@]21C [CHISIAMOL D] | 5.19 | < 4.00
C[C@@H]1C[C@H]2[C@@H]3CCC4=CC(=O)C=C[C@]4(C)[C@@]3(F)[C@@H](O)C[C@]2(C)[C@@]1(O)C(=O)CO [DEXAMETHASONE] | 6.07 | –
C=C(C)[C@@H](O)[C@H]1C[C@@H]([C@H]2CC=C3[C@]4(C)[C@H](O)C[C@H]5C(C)(C)[C@H](OC(C)=O)CC[C@]5(C)[C@H]4CC[C@]32C)[C@H](OCC)O1 [CHISOPANIN D] | < 4.30 | < 4.00
CO[C@@H]1O[C@@H]([C@H](O)C(C)(C)O)C[C@H]1[C@H]1CC[C@]2(C)C3=CC[C@H]4C(C)(C)C(=O)CC[C@]4(C)[C@H]3CC[C@@]12C | 4.53 | 4.26
CC(=O)O[C@@H]1CC[C@]2(C)[C@H]3CC[C@]4(C)C(=CC[C@@H]4[C@H]4CO[C@](O)(C(C)(C)O)[C@H](O)C4)[C@]3(C)[C@H](O)C[C@H]2C1(C)C [CHISOPANIN B] | 5.10 | 4.51
CCOC(C)(C)[C@@H](O)[C@H]1C[C@@H]([C@H]2CC=C3[C@]4(C)[C@H](O)C[C@H]5C(C)(C)[C@H](OC(C)=O)CC[C@]5(C)[C@H]4CC[C@]32C)[C@H](OC)O1 [CHISOPANIN I] | 5.28 | < 4.00
CCOC(C)(C)[C@@H](O)[C@H]1C[C@@H]([C@H]2CC=C3[C@]4(C)[C@H](O)C[C@H]5C(C)(C)[C@H](OC(C)=O)CC[C@]5(C)[C@H]4CC[C@]32C)[C@@H](OC)O1 [CHISOPANIN J] | 4.91 | < 4.00
CC(=O)O[C@@H]1CC[C@]2(C)[C@H]3CC[C@]4(C)C(=CC[C@@H]4[C@H]4CO[C@H](C(C)(C)O)[C@H](O)C4)[C@]3(C)[C@H](O)C[C@H]2C1(C)C | < 4.30 | 4.13
